Assay results collected from several papers.
Protocols differ between the studies behind these lines.
Target: Tyrosine-protein kinase HCK (HCK, Homo sapiens, UniProt P08631)

Compound | assay | conditions | remaining binding
Cc1nc(C2CCN(C(=O)c3ccc(OC(F)(F)F)cc3N)CC2)c2ncc(N3CCN(C)CC3)cc2n1 | cell-free assay, competition with immobilised ligand | 1 µM | 95%
C[C@@H](c1ccc(-n2cnc3c(N)ncnc32)cc1)N1CCc2nn(C)c(Cc3ccccc3)c2C1=O | binding, competition with immobilised ligand | 0.1 µM | 86%
COCCOc1nc(-c2ccc(Cl)nc2)nc2c1CN(C(=O)c1ncn3ccccc13)CC2 | cell-free assay, competition with immobilised ligand | 0.1 µM | 100%
CN(C)c1ncc(F)c(-c2cnn3ncccc23)n1 | binding | 1 µM | 46%
CCOCCn1cc(C(=O)Nc2ccc(-n3nc(-c4cccnc4)cc3C(F)(F)F)cn2)ccc1=O | cell-free assay, competition with immobilised ligand | 1 µM | 93%
Cc1cnc(Nc2ccc(C(=O)N3CCC(N4CCCC4)CC3)cc2)nc1-c1cc2ccccc2s1 | binding, competition with immobilised ligand | 1 µM | 74%
FC(F)(F)Oc1cccc(-c2cnc3ccc(-c4ccncc4)nn23)c1 | cell-free assay, competition with immobilised ligand | 5 µM | 71%
Cc1cnn2ncc(-c3ccnc(N(C)C)n3)c2c1 | binding | 1 µM | 100%
COc1cnc(Nc2cccc(S(N)(=O)=O)c2)nc1N1CCN(c2ccccc2)CC1 | binding, competition with immobilised ligand | 1 µM | 100%
C=CC(=O)N1CCC(C(=O)NCC(=O)N2CCN(c3nc(-c4cnc(N)nc4C(F)F)nc(N4CCOCC4)n3)CC2)CC1 | binding, competition with immobilised ligand | 1 µM | 86%
F[C@@H]1CCN(c2nccc(-c3cnn4ncccc34)n2)C1 | binding | 1 µM | 78%
O=C(c1ccc(Nc2nccc(-c3cc4ccccc4s3)n2)cc1)N1CCC(N2CCCC2)CC1 | binding, competition with immobilised ligand | 1 µM | 100%
COc1ccc2c(O[C@@H]3C[C@H]4C(=O)N[C@]5(C(=O)O)CC5/C=C\CCCCC[C@H](NC(=O)OC5CCCC5)C(=O)N4C3)cc(-c3csc(NC(=O)C(C)C)n3)nc2c1C (stereo partly drawn) | cell-free assay, competition with immobilised ligand | 1 µM | 100%
N[C@@H]1CCN(c2nccc(-c3cnn4ncccc34)n2)C1 | binding | 1 µM | 100%
COc1cnc(Nc2cccc(S(N)(=O)=O)c2)nc1N1CCN(c2ccccc2)C(=O)C1 | binding, competition with immobilised ligand | 1 µM | 100%
O=C(NCC1CCOCC1)c1n[nH]cc1NC(=O)c1c(F)cccc1F | binding, competition with immobilised ligand | 1 µM | 100%
CCS(=O)(=O)c1cc2cc(C[C@](O)(CC(C)(C)c3ccc(F)cc3C(N)=O)C(F)(F)F)[nH]c2cn1 | cell-free assay, competition with immobilised ligand | 1 µM | 100%
C[C@@H]1CCN(c2nccc(-c3cnn4ncccc34)n2)C1 | binding | 1 µM | 84%
O=C(NCc1ncc(C(F)(F)F)cc1Cl)c1ccc2c(c1)C1(CCS(=O)(=O)CC1)[C@@H](C1CC1)N2S(=O)(=O)c1ccc(F)cc1 | cell-free assay, competition with immobilised ligand | 1 µM | 86%
c1cnn2ncc(-c3ccnc(N4CCC45COC5)n3)c2c1 | binding | 1 µM | 90%
O=C(NCCCN1CCOCC1)c1ccc(Nc2nccc(-c3cc4ccccc4s3)n2)cc1 | binding, competition with immobilised ligand | 1 µM | 95%
